The species named for data set [1] is Mus musculus. The data set can be described thus: Cellular uptake kinetics of Porphycenes saturation cell level (cs) in SSK3 murine fibrosarcoma cells. It is filed as ADME. A digest of the protocol:
(§1)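 Murine fibrosarcoma cells (SSK2, C3H mouse-derived; MEM/5% FCS, 37 °C, 5% CO2), 2.5 × 10^5 plated and grown 18 h. Then 2 µM porphycene in DOPC liposomes diluted in MEM, incubated at 37 °C for varying times. Cells washed, trypsinized, counted, pelleted. Extraction with methanol then acetonitrile containing diphenylanthracene internal standard. Fluorescence read at ex 370 nm against calibration plots. Saturation level from monoexponential fit.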

The species entered for data set [2] is Mus musculus. The data set can be described thus: Cellular uptake kinetics of Porphycenes saturation cell level (cs)in SSK2 murine fibrosarcoma cells. It is filed as ADME. A digest of the protocol: as §1
The species named for data set [3] is Mus musculus. The data set can be described thus: Tested for phototoxic activity of compound on SSK2 cultivated murine fibrosarcoma cells. It is filed as ADME, cell-based. The note with it: light or radiation study, read-out: LD50 (the source's name). A digest of the protocol:
(§2)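 SSK2 murine fibrosarcoma cells (C3H origin), 3 × 10^5 cells/dish after 18 h attachment, incubated 4 h at 37 °C/5% CO2 with sensitizer in DPPC liposomes (DPPC/sensitizer 100:1) diluted in MEM. Cells washed, irradiated in PBS with laser light at 20 mW/cm2 for 250 s (5 J/cm2), then kept 18 h in MEM/10% FCS. Viability by trypan blue exclusion, as percent of MEM-only controls, ≥5 dishes per point. LD50 in incubation medium by probit analysis.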

Data set [4] is filed under the species Mus musculus. The data set can be described thus: Cellular uptake kinetics of Porphycenes saturation cell level (cs) in SSK2 murine fibrosarcoma cells. It is filed as ADME. A digest of the protocol:
as §1

For data set [5], the species on record is Mus musculus. The data set can be described thus: Tested for phototoxic activity of compound on SSK3 cultivated murine fibrosarcoma cells. The note with it: light or radiation study, read-out: LD50 (the source's name). It is filed as ADME, cell-based.
Data set [6] in a line: Cellular uptake kinetics of Porphycenes saturation cell level (cs). It is filed as ADME. A digest of the protocol:
as §1

For data set [7], the species on record is Mus musculus. The data set can be described thus: Tested for Photodynamic activity of Sensitizers for cultivated SSK2 cells. To be noted: read-out: LD50 (the source's name). It is filed as ADME, cell-based. A digest of the protocol: as §2
The nature of data set [8]: (§3) Tested for Photodynamic activity of Sensitizers, lethal dose concentration in incubation media as obtained by probit analysis of SSK3 fibrosarcoma cells. It is filed as ADME. To be noted: Mus musculus, light or radiation study; read-out: LD50 (the source's name). A digest of the protocol:
as §2

Data set [9] is filed under the species Mus musculus. The description is as §3. It is filed as ADME, cell-based. To be noted: in vivo, read-out: LD50 (the source's name). A digest of the protocol: as §2

Consider `CCCC1=Cc2nc1ccc1[nH]c(cc1CCO)c1nc(ccc3[nH]c2cc3CCC)C(CCO)=C1`, for which the Cell saturation in the data set filed under Mus musculus [1] is 26 pM (10e5*cells)-1.

Regarding `CCCC1=Cc2nc1ccc1[nH]c(cc1CCOC)c1nc(ccc3[nH]c2cc3CCC)C(CCOC)=C1`, the Cell saturation in the data set filed under Mus musculus [1] is 14 pM (10e5*cells)-1.

As to `COCCC1=Cc2nc1ccc1[nH]c(cc1CCOC)c1nc(ccc3[nH]c2cc3CCOC)C(CCOC)=C1`, in the data set listed under Mus musculus [2], the Cell saturation is 9.3 pM (10e5·cells)-1. Besides, the CC50 in the data set filed under Mus musculus [3] was found to be 0.0085 µM.

With `CCCC1=Cc2nc1ccc1[nH]c(cc1CCC)c1nc(c(OC(C)=O)cc3[nH]c2cc3CCC)C(CCC)=C1`, the Cell saturation in the data set filed under Mus musculus [4] is reported as 1.2 pM (10e5*cells)-1. Besides, in the data set filed under Mus musculus [3], the CC50 was 0.11 µM.

`COCCC1=Cc2nc1ccc1[nH]c(cc1CCOC)c1nc(ccc3[nH]c2cc3CCOC)C(CCO)=C1`: the CC50 was 0.0091 µM in the data set listed under Mus musculus [5] and 0.09 µM in the data set filed under Mus musculus [3]. Besides, the Cell saturation in [6] was 9.3 pM (10e5*cells)-1.

For `CCCC1=Cc2nc1ccc1[nH]c(cc1CCC)c1nc(ccc3[nH]c2cc3CCC)C(CCC)=C1`, the Cell saturation in the data set listed under Mus musculus [4] is 1.5 pM (10e5*cells)-1.

Turning to `COCCC1=Cc2nc1ccc1[nH]c(c3nc(ccc4[nH]c2cc4CCOC)C(CCOC)=C3)c2c(C(=O)OC)c(C(=O)O)ccc12`, the CC50 in the data set listed under Mus musculus [7] amounted to 0.13 µM; in [8], 0.013 µM. In addition, in [6], the Cell saturation was 7.3 pM (10e5*cells)-1.

Regarding `C=CC1=C(C)c2cc3[nH]c(cc4nc(cc5[nH]c(cc1n2)c(C)c5CCC(=O)O)C(CCC(=O)O)=C4C)c(C)c3C=C` [PROTOPORPHYRIN DISODIUM], the CC50 in the data set filed under Mus musculus [9] stood at 1.9 µM; in the data set filed under Mus musculus [7], 19 µM.

(Values after ChEMBL document CHEMBL1127790, “Photodynamic antitumor agents: beta-methoxyethyl groups give access to functionalized porphycenes and enhance cellular uptake and activity” (J Med Chem, 1994).)
